Consider five compounds from ChEMBL document CHEMBL3856184, “Tyrosol and hydroxytyrosol derivatives as antitrypanosomal and antileishmanial agents” (Eur J Med Chem, 2016).

The test system of one series is Leishmania infantum. Nature of the series: Leishmanicidal activity against Leishmania infantum MHOM/TN/94/LV50 promastigotes after 24 hrs by MTT assay. The format is functional. To be noted: MHOM/TN/94/LV50, 24 h.
Series [1] can be described thus: Cytotoxicity against human MRC5 cells assessed as inhibition of cell proliferation measured after 72 hrs by MTT assay. The format is toxicity, cell-based. The method in brief: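 SV-40 transformed fetal lung fibroblasts kept in DMEM with 10% hiFBS and penicillin/streptomycin at 37 °C, 5% CO₂. Cells trypsinized, seeded at 4 x 10⁴ cell/ml and exposed to increasing concentrations for 72 h at 37 °C. Viability read by colorimetric MTT. EC₅₀ taken as the concentration reducing growth by 50% versus untreated cells.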
Background: Formazan colour is commonly taken as a measure of viable cells.

Series [2] concerns Leishmania donovani. Nature of the series: Antileishmanial activity against Leishmania donovani MHOM/ET/67/HU3 axenic amastigotes at 20 uM after 72 hrs by resazurin-based assay relative to control. The note with it: MHOM/ET/67/HU3, 72 h. The format is functional. The method in brief:
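Axenic amastigotes grown in Schneider medium with 20% hiFBS, pH 5.4, 37 °C, 5% CO₂. 10⁶ parasites/ml exposed to a single 20 μM concentration for 72 h at 37 °C. Viability read by resazurin assay, reported as percent inhibition.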
Background: Resazurin is reduced to fluorescent resorufin, in cell work by metabolically active cells.

For another series, the system named is Leishmania major. Kind of series: Leishmanicidal activity against Leishmania major MHOM/TN/95/GLC94 promastigotes after 24 hrs by MTT assay. The note with it: MHOM/TN/95/GLC94, 24 h. It counts as functional.
The subject of series [3] is Trypanosoma brucei brucei. Nature of the series: Potency index, ratio of IC50 for tyrosol to IC50 for test compound against bloodstream form of Trypanosoma brucei brucei S16. The format is functional.
Series [4] is described as follows: Selectivity index, ratio of IC50 for human MRC5 cells to IC50 for bloodstream form of Trypanosoma brucei brucei S16. It counts as toxicity, cell-based. The note with it: read-out: Ratio IC50.
Series [5] relates to Trypanosoma brucei brucei. Nature of the series: Antitrypanosomal activity against bloodstream form of Trypanosoma brucei brucei S16 assessed as inhibition of proliferation measured after 72 hrs by alamarBlue assay. It counts as functional. To be noted: S16, 72 h. The method in brief: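 Bloodstream forms cultured in HMI-9 with 10% hiFBS at 37 °C, 5% CO₂. Seeded at 1 × 10⁴ per mL with increasing compound concentrations for 72 h under the same conditions. Proliferation read by alamarBlue fluorescence, excitation 550 nm and emission 590 nm.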

Series [6] can be described thus: Selectivity index, ratio of IC50 for human MRC5 cells to IC50 for intracellular amastigotes of Leishmania donovani MHOM/ET/67/HU3 infected in human THP1 cells. The format is toxicity, cell-based. The note with it: read-out: Ratio IC50.
Series [7] deals with Leishmania donovani. Nature of the series: Antileishmanial activity against Leishmania donovani MHOM/ET/67/HU3 intracellular amastigotes infected in human THP1 cells after 72 hrs by luciferase coupled luminescence assay. The format is functional, cell-based. To be noted: MHOM/ET/67/HU3, THP-1, 72 h. The method in brief: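 Luciferase-expressing parasite line. THP-1 cells differentiated with 20 ng/mL PMA for 48 h, then 24 h in fresh medium, seeded at 3x10⁴ macrophages/well and infected with late-stage promastigotes at a macrophage:parasite ratio of 1:10. Infected cultures exposed to a range of concentrations in RPMI 1640 with 10% hiFBS at 37 °C, 5% CO₂ for 72 h, then lysed. Luminescence read as intracellular parasite growth.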

Series [8] relates to Leishmania donovani. Nature of the series: Potency index, ratio of IC50 for tyrosol to IC50 for test compound against intracellular amastigotes of Leishmania donovani MHOM/ET/67/HU3 infected in human THP1 cells. It counts as functional, THP-1.
In series [9] the test system is Leishmania donovani. Kind of series: Antileishmanial activity against Leishmania donovani MON-2 MHOM/IN/1996/THAK35 amastigotes infected in mouse J774A.1 cells after 72 hrs by alamarBlue assay. It counts as functional, cell-based. The note with it: MON-2 MHOM/IN/1996/THAK35, J774.A1, 72 h.
Series [10] relates to Trypanosoma brucei rhodesiense. Nature of the series: Antitrypanosomal activity against Trypanosoma brucei rhodesiense. It counts as functional.

One may read the IC50 as the concentration at which inhibition is half-maximal. A word on the inhibition: it is the percentage by which the read-out fell short of the control. The low end stands for a weak effect, the high end for a strong effect. For `CCCCCCCCCC(=O)OCCc1ccc(O)cc1`, the IC50 is 132 µM in the series with Leishmania infantum, 65 µM in the series with Leishmania major and 81.4 µM in series [5]. In addition, the half-inhibitory concentration (IC50) at 72 h in series [1] was found to be 172 µM. In the series with Leishmania donovani [2], this compound gave an inhibition at 20 µM of 34%. Also, the “Ratio IC50” value in [3] was 0.16. Further, the selectivity ratio in series [4] turned out to be 2.1.

With `CCCCCCCC(=O)OCCc1ccc(O)cc1`, the values for the selectivity ratio in [6] and in series [4] were 13.3 and 2.3, respectively. Further, the 50% inhibitory concentration (IC50) at 72 h in series [1] was found to be 133 µM. This compound also registered an inhibition at 20 µM in the series on Leishmania donovani [2] of 46%. Further, the results for the “Ratio IC50” value (in [3]; with Leishmania donovani [8]) were 0.22 and 1, respectively. Also, the IC50 in the series on Leishmania donovani [7] is > 10 µM; in [5], 56.8 µM.

Regarding `CCCCCC(=O)OCCc1ccc(O)cc1`, the selectivity ratio stood at 16.6 in [6] and 2.8 in series [4]. For the same compound, the IC50 at 72 h in series [1] amounted to 166 µM. 20 µM produced 44% inhibition in the series with Leishmania donovani [2]. Also, the “Ratio IC50” value in [3] amounted to 0.16; with Leishmania donovani [8] it was 1. The concentration for half-maximal inhibition (IC50) is > 10 µM in the series with Leishmania donovani [7] and 59.1 µM in [5].

Regarding `OCCc1ccc(O)c(O)c1` [HYDROXYTYROSOL], in series [1], the IC50 at 72 h is > 50 µM. The compound also gave an inhibition at 20 µM with Leishmania donovani [2] of 0%. The IC50 in the series on Leishmania donovani [9] amounted to 393 µM; in series [5], 47.5 µM. The selectivity ratio in series [4] is > 1.

Consider `OCCc1ccc(O)cc1` [TYROSOL], for which the half-inhibitory concentration (IC50) in series [10] was > 15 µM; in the series on Leishmania donovani [7], > 10 µM; in series [5], > 10 µM. For the same compound, the selectivity ratio was 5 in [6] and > 5 in series [4]. Further, in series [1], the half-maximal inhibitory concentration (IC50) at 72 h is > 500 µM. For the same compound, the inhibition at 20 µM with Leishmania donovani [2] is 50%.
